According to ChEMBL document CHEMBL4177653, “Identification of nitroimidazole-oxime derivatives targeting the polo-box domain of polo-like kinase 1” (Bioorg Med Chem, 2017):
≈ marks a conversion by molar mass, not a printed value.

How the values were obtained:
MGC-803 [1] = test: Antiproliferative activity against human MGC803 cells after 72 hrs by MTT assay; type: functional, cell-based; conditions: MGC-803, 72 h
Outline: (§1)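 Cells kept in high-glucose DMEM with L-glutamine, 10% FBS, penicillin/streptomycin, at 37 °C and 5% CO2. Seeded in 96-well plates and preincubated 48 h. Compounds added at preset concentrations (6 wells each; erlotinib as positive reference) for 72 h. MTT in PBS (2.5 mg/mL) added for 4 h, formazan dissolved in DMSO, A570 read. IC50 is the concentration leaving 50% of cells surviving. Mean ± SD of three independent experiments in triplicate.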

HepG2 = test: Antiproliferative activity against human HepG2 cells after 72 hrs by MTT assay; type: functional, cell-based; conditions: HepG2, 72 h; outline: as §1
MCF7 = test: Antiproliferative activity against human MCF7 cells after 72 hrs by MTT assay; type: functional, cell-based; conditions: MCF7, 72 h; outline: as §1
[2] = Cytotoxicity against human 293T cells after 72 hrs by MTT assay; type: cell-based; conditions: HEK-293T cells
HeLa = test: Antiproliferative activity against human HeLa cells after 72 hrs by MTT assay; type: functional, cell-based; outline: as §1
MGC-803 [3] = test: Induction of apoptosis in human MGC803 cells assessed as late apoptotic cells at 0.06 uM after 24 hrs by Annexin V-FITC/propidium iodide staining-based flow cytometry (reference value: 0%); type: functional
MGC-803 [4] = test: Induction of apoptosis in human MGC803 cells assessed as necrotic cells at 0.12 uM after 24 hrs by Annexin V-FITC/propidium iodide staining-based flow cytometry (reference value: 0%); type: functional
MGC-803 [5] = test: Induction of apoptosis in human MGC803 cells assessed as late apoptotic cells at 0.12 uM after 24 hrs by Annexin V-FITC/propidium iodide staining-based flow cytometry (reference value: 0%); type: functional
MGC-803 [6] = test: Induction of apoptosis in human MGC803 cells assessed as early apoptotic cells at 0.06 uM after 24 hrs by Annexin V-FITC/propidium iodide staining-based flow cytometry (reference value: 0.1%); type: functional
MGC-803 [7] = test: Induction of apoptosis in human MGC803 cells after 24 hrs by Annexin V-FITC/propidium iodide staining-based flow cytometry; type: functional, cell-based
MGC-803 [8] = test: Induction of apoptosis in human MGC803 cells assessed as viable cells at 0.12 uM after 24 hrs by Annexin V-FITC/propidium iodide staining-based flow cytometry (reference value: 99.9%); type: functional; conditions: MGC-803, 24 h, read-out: Activity
MGC-803 [9] = test: Induction of apoptosis in human MGC803 cells assessed as early apoptotic cells at 0.01 uM after 24 hrs by Annexin V-FITC/propidium iodide staining-based flow cytometry (reference value: 0.1%); type: functional
MGC-803 [10] = test: Induction of apoptosis in human MGC803 cells assessed as viable cells at 0.06 uM after 24 hrs by Annexin V-FITC/propidium iodide staining-based flow cytometry (reference value: 99.9%); type: functional; conditions: MGC-803, 24 h, read-out: Activity
MGC-803 [11] = test: Induction of apoptosis in human MGC803 cells assessed as viable cells at 0.01 uM after 24 hrs by Annexin V-FITC/propidium iodide staining-based flow cytometry (reference value: 99.9%); type: functional; conditions: MGC-803, 24 h, read-out: Activity
MGC-803 [12] = test: Induction of apoptosis in human MGC803 cells assessed as late apoptotic cells at 0.01 uM after 24 hrs by Annexin V-FITC/propidium iodide staining-based flow cytometry (reference value: 0%); type: functional
MGC-803 [13] = test: Induction of apoptosis in human MGC803 cells assessed as early apoptotic cells at 0.12 uM after 24 hrs by Annexin V-FITC/propidium iodide staining-based flow cytometry (reference value: 0.1%); type: functional
MGC-803 [14] = test: Induction of apoptosis in human MGC803 cells assessed as necrotic cells at 0.01 uM after 24 hrs by Annexin V-FITC/propidium iodide staining-based flow cytometry (reference value: 0%); type: functional
MGC-803 [15] = test: Induction of apoptosis in human MGC803 cells assessed as necrotic cells at 0.06 uM after 24 hrs by Annexin V-FITC/propidium iodide staining-based flow cytometry (reference value: 0%); type: functional

SMILES	IC50 (MGC-803 [1]) [µg/mL]	IC50 (HepG2) [µg/mL]	IC50 (MCF7) [µg/mL]	CC50 at 72 h [2] [µg/mL]	IC50 (HeLa) [µg/mL]	also measured
Cc1nc([N+](=O)[O-])cn1C/C(=N/OC(=O)c1ccc([N+](=O)[O-])cc1)c1ccc(Br)cc1	0.37 (≈ 0.758 µM)	1.43 (≈ 2.93 µM)	0.86 (≈ 1.76 µM)	160 (≈ 328 µM)	12.4 (≈ 25.4 µM)	–
CC1=CC(=O)C(C(C)C)=CC1=O [THYMOQUINONE]	–	–	–	140 (≈ 853 µM)	–	–
Cc1nc([N+](=O)[O-])cn1C/C(=N/OC(=O)c1ccc(Cl)nc1)c1ccc(Br)cc1	0.82 (≈ 1.71 µM)	0.71 (≈ 1.48 µM)	0.79 (≈ 1.65 µM)	250 (≈ 522 µM)	0.96 (≈ 2.01 µM)	–
Cc1nc([N+](=O)[O-])cn1C/C(=N/OC(=O)c1cccc(Cl)c1)c1ccc(Br)cc1	0.18 (≈ 0.377 µM)	1.15 (≈ 2.41 µM)	0.84 (≈ 1.76 µM)	700 (≈ 1470 µM)	4.09 (≈ 8.56 µM)	–
COc1ccc(C(=O)O/N=C(/Cn2cc([N+](=O)[O-])nc2C)c2ccc(Br)cc2)cc1	0.34 (≈ 0.718 µM)	1.25 (≈ 2.64 µM)	3.15 (≈ 6.66 µM)	1600 (≈ 3380 µM)	6.54 (≈ 13.8 µM)	–
Cc1nc([N+](=O)[O-])cn1C/C(=N/OC(=O)c1cccnc1Cl)c1ccc(Br)cc1	0.73 (≈ 1.52 µM)	0.76 (≈ 1.59 µM)	0.76 (≈ 1.59 µM)	12000 (≈ 25100 µM)	1.28 (≈ 2.67 µM)	–
Cc1nc([N+](=O)[O-])cn1C/C(=N/OC(=O)c1ccccc1Br)c1ccc(Br)cc1	2.63 (≈ 5.04 µM)	4.38 (≈ 8.39 µM)	3.79 (≈ 7.26 µM)	150 (≈ 287 µM)	> 20	–
Cc1nc([N+](=O)[O-])cn1C/C(=N/OC(=O)c1ccncc1)c1ccc(Br)cc1	0.02 (≈ 0.045 µM)	0.81 (≈ 1.82 µM)	0.87 (≈ 1.96 µM)	80 (≈ 180 µM)	1.63 (≈ 3.67 µM)	–
Cc1nc([N+](=O)[O-])cn1C/C(=N/OC(=O)c1ccccc1Cl)c1ccc(Br)cc1	0.16 (≈ 0.335 µM)	1.33 (≈ 2.78 µM)	1.27 (≈ 2.66 µM)	530 (≈ 1110 µM)	8.53 (≈ 17.9 µM)	–
Cc1ccc(C(=O)O/N=C(/Cn2cc([N+](=O)[O-])nc2C)c2ccc(Br)cc2)cc1	0.81 (≈ 1.77 µM)	0.96 (≈ 2.1 µM)	1.54 (≈ 3.37 µM)	270 (≈ 590 µM)	0.96 (≈ 2.1 µM)	–
Cc1nc([N+](=O)[O-])cn1C/C(=N/OC(=O)c1ccccc1[N+](=O)[O-])c1ccc(Br)cc1	2.54 (≈ 5.2 µM)	6.59 (≈ 13.5 µM)	7.13 (≈ 14.6 µM)	230 (≈ 471 µM)	11.3 (≈ 23.2 µM)	–
Cc1ccc(C(=O)O/N=C(/Cn2cc([N+](=O)[O-])nc2C)c2ccc(Br)cc2)cn1	0.005 (≈ 0.0109 µM)	0.75 (≈ 1.64 µM)	0.72 (≈ 1.57 µM)	8300 (≈ 18100 µM)	0.86 (≈ 1.88 µM)	Activity (MGC-803 [3]): 43.2%; Activity (MGC-803 [4]): 0.1%; Activity (MGC-803 [5]): 64.6%; Activity (MGC-803 [6]): 15.4%; Activity (MGC-803 [7]): Dose-dependent effect; viability at 0.12 µM (MGC-803 [8]): 18.4%; Activity (MGC-803 [9]): 9.7%; viability at 0.06 µM (MGC-803 [10]): 41.2%; viability at 0.01 µM (MGC-803 [11]): 61%; Activity (MGC-803 [12]): 28.1%; Activity (MGC-803 [13]): 16.9%; Activity (MGC-803 [14]): 1.2%; Activity (MGC-803 [15]): 0.2%
Cc1nc([N+](=O)[O-])cn1C/C(=N/OC(=O)c1cccnc1)c1ccc(Br)cc1	0.01 (≈ 0.0225 µM)	0.73 (≈ 1.64 µM)	0.78 (≈ 1.76 µM)	50 (≈ 113 µM)	1.51 (≈ 3.4 µM)	–
COc1ccccc1C(=O)O/N=C(/Cn1cc([N+](=O)[O-])nc1C)c1ccc(Br)cc1	3.53 (≈ 7.46 µM)	> 20	3.13 (≈ 6.61 µM)	500 (≈ 1060 µM)	> 20	–
Cc1nc([N+](=O)[O-])cn1C/C(=N/OC(=O)c1ccc(Cl)cc1)c1ccc(Br)cc1	0.45 (≈ 0.942 µM)	1.34 (≈ 2.81 µM)	2.79 (≈ 5.84 µM)	230 (≈ 481 µM)	8.79 (≈ 18.4 µM)	–
Cc1nc([N+](=O)[O-])cn1C/C(=N/OC(=O)c1ccc(Br)cc1)c1ccc(Br)cc1	1.48 (≈ 2.83 µM)	2.56 (≈ 4.9 µM)	2.56 (≈ 4.9 µM)	330 (≈ 632 µM)	5.67 (≈ 10.9 µM)	–
Cc1nc([N+](=O)[O-])cn1C/C(=N/OC(=O)c1cccc(Br)c1)c1ccc(Br)cc1	0.04 (≈ 0.0766 µM)	0.86 (≈ 1.65 µM)	1.37 (≈ 2.62 µM)	180 (≈ 345 µM)	2.57 (≈ 4.92 µM)	–
Cc1ccccc1C(=O)O/N=C(/Cn1cc([N+](=O)[O-])nc1C)c1ccc(Br)cc1	0.84 (≈ 1.84 µM)	2.37 (≈ 5.18 µM)	2.15 (≈ 4.7 µM)	3800 (≈ 8310 µM)	9.76 (≈ 21.3 µM)	–
Cc1nc([N+](=O)[O-])cn1C/C(=N/OC(=O)c1cccc(F)c1)c1ccc(Br)cc1	0.21 (≈ 0.455 µM)	0.97 (≈ 2.1 µM)	1.87 (≈ 4.05 µM)	530 (≈ 1150 µM)	4.55 (≈ 9.86 µM)	–
COc1ccc(C(=O)O/N=C(/Cn2cc([N+](=O)[O-])nc2C)c2ccc(Br)cc2)cn1	0.03 (≈ 0.0633 µM)	0.92 (≈ 1.94 µM)	0.89 (≈ 1.88 µM)	980 (≈ 2070 µM)	2.35 (≈ 4.95 µM)	–
Cc1nc([N+](=O)[O-])cn1C/C(=N/OC(=O)c1ccc(F)cc1)c1ccc(Br)cc1	1.24 (≈ 2.69 µM)	1.22 (≈ 2.65 µM)	2.12 (≈ 4.6 µM)	23000 (≈ 49900 µM)	7.24 (≈ 15.7 µM)	–
Cc1nc([N+](=O)[O-])cn1C/C(=N/OC(=O)c1ccccc1)c1ccc(Br)cc1	3.66 (≈ 8.26 µM)	14 (≈ 31.5 µM)	> 20	32000 (≈ 72200 µM)	> 20	–
O=c1[nH]cc(F)c(=O)[nH]1 [FLUOROURACIL]	1.8 (≈ 13.8 µM)	2.24 (≈ 17.2 µM)	2.19 (≈ 16.8 µM)	–	3.82 (≈ 29.4 µM)	–
Cc1nc([N+](=O)[O-])cn1C/C(=N\O)c1ccc(Br)cc1	> 20	17.4 (≈ 51.3 µM)	> 20	–	> 20	–
Cc1cccc(C(=O)O/N=C(/Cn2cc([N+](=O)[O-])nc2C)c2ccc(Br)cc2)c1	3.25 (≈ 7.11 µM)	10.7 (≈ 23.3 µM)	2.82 (≈ 6.17 µM)	1300 (≈ 2840 µM)	12.3 (≈ 27 µM)	–
